Test results taken from paper PMC2874468 (Journal of the American Chemical Society, 2010).
Where “and” joins values, the source holds several entries; their conditions need not be identical. Identical values can stand only once.

Experiments:
[1] = test system: IspH; conditions: cited from earlier work
[2] = target: T1, A. aeolicus IspH (Aquifex aeolicus, UniProt O67625); test: IspH enzyme inhibition assay; assay type: biochemical
T1 sequence (O67625 1-289): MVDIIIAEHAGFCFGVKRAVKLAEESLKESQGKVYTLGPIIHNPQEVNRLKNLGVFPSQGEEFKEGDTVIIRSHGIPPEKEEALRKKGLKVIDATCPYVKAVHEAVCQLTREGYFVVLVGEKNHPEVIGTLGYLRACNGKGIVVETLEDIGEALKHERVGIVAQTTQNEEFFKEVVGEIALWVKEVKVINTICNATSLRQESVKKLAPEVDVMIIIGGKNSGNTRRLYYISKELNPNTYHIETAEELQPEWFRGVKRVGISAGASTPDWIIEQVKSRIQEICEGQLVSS
Procedure, shortened: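 Ni-NTA-purified recombinant enzyme expressed in E. coli BL-21(DE3). Cluster reconstituted anaerobically with DTT, elemental sulfur and FeCl3 until A410/A280 reached about 0.38. Run anaerobically at room temperature in pH 8.0 Tris·HCl/NaCl/5% glycerol with 0.4 mM dithionite, 2 mM methyl viologen and 72 nM enzyme, across varied HMBPP. Initial rates at 732 nm fitted to Michaelis-Menten.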

[3] = target: farnesyl diphosphate synthase; conditions: read-out: Ki, farnesyl diphosphate synthase inhibition; previous work ref 22; cited from earlier work

Compound | activity in IspH inhibition (in words) [2] | other results
O=P(O)(O)OP(=O)(O)O [PPi] |  | IspH inhibition (weak inhibitors) [1]: ~ 1 mM
C/C(=C\COP(=O)(O)OP(=O)(O)O)CO [HMBPP, E-4-hydroxy-3-methyl-but-2-enyl diphosphate] |  | Km ([2]; read-out: KM for HMBPP, reconstituted A. aeolicus IspH, Michaelis-Menten fit): 5 µM and 7 µM
O=P(O)(O)OP(=O)(O)OCc1ccc(Cl)nc1 [compound 29, (6-Chloropyridin-3-yl)-methyl-diphosphate] | lack of activity | 
N#CCOP(=O)(O)OP(=O)(O)O [compound 15, Cyanomethyl diphosphate] | far less active than their acetylenic counterparts | 
N#CCCOP(=O)(O)OP(=O)(O)O [compound 16, 2-Cyanoethyl diphosphate] | far less active than their acetylenic counterparts | 
Cc1ccc[n+](CC(O)(P(=O)([O-])O)P(=O)(O)O)c1 (stereo not shown) [compound 18] |  | Ki [3]: ~20 nM
C#CC(=O)O [propiolic acid] | poor activity | 
